Only some compounds are listed: those with a hit (about 1.9% of all), similar ones and a draw of the others.
STEP inh – blocks human striatal-enriched tyrosine phosphatase | 360,000 compounds, 0.25% hits | P54829 | recombinant STEP, OMFP fluorogenic substrate, fluorescence | inhibition, % at 20 µM;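 active = inhibition at 20 µM, scaled per plate between control wells, above about 37%, limit read from the data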
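System: STEP (striatal-enriched tyrosine phosphatase) enzyme, cell-free; medium: Bis-Tris pH 6.0 buffer with DTT, detergent; dosing: 20 µM, 1% DMSO; times: reaction 20 min, ambient temperature; detection: fluorescence, 480/540 nm; read-out basis: normalized % inhibition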
LMPTP block – LMPTP (human) inhibition. P24666. recombinant LMPTP-A, OMFP fluorogenic substrate, fluorescence intensity. inhibition, % at 20 µM. 360,000 compounds, 0.22% hits. AID 651560;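 active = compounds that cut the enzyme signal by at least half of the control window in the single-dose screen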
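Assay system: LMPTP-A phosphatase enzyme | Input: 0.625 nM enzyme | Also added: Fluorogenic phosphatase substrate OMFP at 400 µM final | Compound dosing: One test concentration per compound, 20 µM, with 3% DMSO overall | Schedule: 50 min enzyme reaction at room temperature, protected from light | Signal: Fluorescence intensity | Benchmarks: no-enzyme and uninhibited controls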
DNMT1 inh – DNMT1 (human) enzyme inhibition. 360,000 compounds, 0.83% hits. P26358. inhibition (reported as % activation of signal), % at 10 µM. DNMT1 molecular beacon, Hinp1I cleavage, fluorescence; in the data active = inhibition above about 50%
Scp-1 inhibitor – Scp-1 (human) phosphatase inhibition; Recombinant Scp1, phosphopeptide, malachite green phosphate absorbance; 340,000 compounds, 0.88% hits; inhibition, % at 20 µM; Q9GZU7;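 active = inhibition above about 50% at 20 µM, limit read from the data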
Target sequence (Q9GZU7 76-261 limits assumed): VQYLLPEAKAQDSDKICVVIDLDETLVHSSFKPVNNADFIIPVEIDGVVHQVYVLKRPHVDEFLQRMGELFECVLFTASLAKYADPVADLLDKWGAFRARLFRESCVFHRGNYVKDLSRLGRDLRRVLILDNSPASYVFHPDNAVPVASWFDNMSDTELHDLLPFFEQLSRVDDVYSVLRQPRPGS
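Test system: SCP-1 phosphatase catalytic domain, residues 76-261; measured by: colorimetric phosphate reagent with accelerator and stabiliser, absorbance at 630 nm; timing: enzyme reaction 45 min at room temperature, colour 5 min, stabilisation 30 min; also added: Phosphorylated 17-residue peptide substrate; compound dosing: one concentration, 20 µM, with 1.0% DMSO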
SUMO1 PPI mod – SUMO1-SIM interaction modulation. P63165. SUMO1 binding to a labelled peptide, TR-FRET, 1 h. inhibition, % at 20 µM. 360,000 compounds, 0.33% hits; in the data active = inhibition above about 37%
Target sequence (P63165 whole entry, looked up): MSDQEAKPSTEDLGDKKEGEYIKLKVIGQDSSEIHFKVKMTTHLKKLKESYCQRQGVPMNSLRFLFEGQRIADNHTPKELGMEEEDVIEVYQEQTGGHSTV
SUMO HTRF inh – inhibitors of human SUMOylation (UBC9); HTRF SUMOylation assay, SAE1/SAE2 + UBC9, in vitro; P63279; 290,000 compounds, 0.36% hits; inhibition, % at 35 µM; in the data active = inhibition above about 50%, passing the limit was not always enough
Target sequence (P63279 whole entry, looked up): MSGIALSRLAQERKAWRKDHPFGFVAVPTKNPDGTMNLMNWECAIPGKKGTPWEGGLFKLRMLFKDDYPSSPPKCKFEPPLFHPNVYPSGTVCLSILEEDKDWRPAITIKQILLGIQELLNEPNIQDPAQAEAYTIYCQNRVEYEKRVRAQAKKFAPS
Scp-1 conf – Scp-1 (human) inhibition, single-dose confirmed; 2,500 compounds, 61% hits; AID 540281; recombinant SCP-1 catalytic domain, phosphate release, malachite green absorbance; inhibition, % at 20 µM; shares compounds with Scp-1 inhibitor
MG interference – colorimetric interference in Scp-1 counter-screen | 2,500 tested, under 10 active | apparent inhibition (interference), % at 20 µM | shares compounds with Scp-1 inhibitor | Colorimetric interference counterscreen, malachite green absorbance 630 nm | AID 540313;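 note: compounds added after enzyme reaction finished so only phosphate colour detection is probed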
Scp-1 Tm shift – validation of human Scp-1 inhibitors by thermal shift binding | shares compounds with Scp-1 inhibitor | Recombinant SCP1, Sypro Orange thermal shift Tm | thermal shift relative to vanadate control, % at 40 µM | 1,500 compounds, 25% hits;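 active = substances whose mean melting-temperature shift, as a percentage of the reference inhibitor's shift, reaches about 5.3%, limit read from the data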
Numbers stand for hits; - = inactive; . = not tested or not shown; ! = not confirmed by another sample.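 Rule for the calls, unless noted: active = inhibition of at least 30% at 20 µM; inactive = the rest.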

SMILES | STEP inh | LMPTP block | DNMT1 inh | Scp-1 inhibitor | SUMO1 PPI mod | SUMO HTRF inh | Scp-1 conf | MG interference | others
Cc1ccc(S(=O)(=O)OCC(=O)Nc2ccc(C(=O)O)c(O)c2)cc1 | - | - | - | 64 | - | . | 48 | - | Scp-1 Tm shift=7.6
O=C(O)c1cccc(NC(=S)NC(=O)c2ccc(-c3ccc(Cl)cc3)o2)c1 | - | - | - | - | - | - | . | .
O=C(C(=O)N(C1CCCCC1)C1CCCCC1)c1ccccc1 | . | - | . | . | - | . | . | .
Cc1cc(N)n(-c2ccc(C)c(C)c2)n1 | - | - | - | - | - | - | . | .
O=C1CC(C(=O)Nc2ccc(C(=O)O)cc2)C(c2ccccc2)O1 (stereo not drawn) | - | - | - | - | - | - | . | .
COc1ccc(CSCC(=O)N/N=C/c2ccc(OCC(=O)N3CCCCC3)cc2)cc1 | - | - | - | - | - | - | . | .
Cc1c(C(=O)O)sc2[nH]c(=O)n(Cc3ccccc3)c(=O)c12 | - | - | - | - | - | - | . | .
CCN(CC)CCNC(=O)c1ccc(NC(=O)C2CCN(c3ncnc4sc(C)c(C)c34)CC2)cc1 | - | - | - | 112.1 | - | - | - | -
Cc1cc(C)n2nc(C(=O)OCC(=O)N(C)C3CCS(=O)(=O)C3)nc2n1 (stereo not drawn) | - | - | - | - | - | . | . | .
CC(C)C(C(=O)OCC(=O)c1ccccc1)N1C(=O)C2C3C=CC(C3)C2C1=O (stereo not drawn) | - | - | - | - | - | - | . | .
CCCc1cc(=O)oc2cc(C)cc(OCC(=O)Nc3cccnc3)c12 | - | - | - | - | - | - | . | .
CCOc1ccc(NC(=O)C(C)C(Cc2ccc(C)cc2)C(=O)O)cc1 (stereo not drawn) | - | - | - | - | - | - | . | .
CC(C)CC(=O)Nc1ccc2c3c(cccc13)CC2 | - | - | - | - | - | - | . | .
CCOc1ccc(NC(=O)CN(C)C(=O)c2ccc(N3CCCC3)c([N+](=O)[O-])c2)cc1OCC | - | - | - | 52.7 | - | . | - | -
Cc1cccc2cc(/C=N/NC(=O)c3ccccc3O)c(Cl)nc12 | - | - | - | 95 | - | - | 73 | - | Scp-1 Tm shift=-
CCOC(=O)C1=CN(Cc2cccc(F)c2)S(=O)(=O)N(CC)C1c1ccc(F)c(Cl)c1 (stereo not drawn) | - | - | - | - | - | . | . | .
O=C(C1COc2ccccc2O1)N1CCN(c2ccc(C(F)(F)F)cn2)CC1 (stereo not drawn) | - | - | - | 87 | - | . | - | -
Cc1ccc(C(=O)N[C@H](C(=O)Nc2cccc(S(=O)(=O)N3CCOCC3)c2)C(C)C)cc1 | - | - | - | . | - | . | . | .
CN(CC(=O)Nc1ccc(F)cc1)C(=O)COC(=O)c1cccc(N(C)C)c1 | - | - | - | - | - | . | . | .
COC(=O)c1c(NC(=O)Cc2cccs2)sc2c1CCCC2 | - | - | - | 51 | - | - | 73 | - | Scp-1 Tm shift=-
COc1ccc(C(=O)O/N=C2\C(=O)N(C)c3ccccc32)cc1 | - | - | - | 52 | - | . | - | -
CCOc1ccccc1-c1nc2c(s1)CCc1onc(-c3ccc(OC)cc3)c1-2 | - | - | - | 81 | - | . | - | -
CCc1cccc(C)c1NC(=O)CCCN1C(=O)CN(C)C1=O | - | - | - | - | - | . | - | -
CC(Oc1cccc(Cl)c1)c1ccnc2nc(/N=C/N(C)C)nn12 (stereo not drawn) | - | - | - | - | - | - | . | .
CC(=O)c1ccc(OCCOc2ccc(Cl)c3cccnc23)cc1 | - | - | - | - | - | - | . | .
CC1CCCCC1NC(=O)COC(=O)c1ccc2c(c1)OCCO2 (stereo not drawn) | - | - | - | - | - | . | . | .
CCOC(=O)N1CCN(C(=O)CSc2ncnc3ccccc23)CC1 | - | - | - | 54 | - | - | - | -
NC(=O)CCC(NS(=O)(=O)c1ccc(Cl)cc1)C(=O)NCc1ccc(Cl)cc1 (stereo not drawn) | - | - | - | - | - | - | - | -
O=c1nc2cccc3c2=c(/c1=C(\O)c1ccccc1)c1ccccc1c3=O | - | - | - | 72 | - | - | 58 | - | Scp-1 Tm shift=-

Screening results: PubChem, Sanford-Burnham Center for Chemical Genomics
